Test results: ChEMBL document CHEMBL3792370, “New pseudodimeric aurones as palm pocket inhibitors of Hepatitis C virus RNA-dependent RNA polymerase” (Eur J Med Chem, 2016)
Active and inactive are the calls of the source. No cut-off for these calls is given here.

What was measured:
[1] = Inhibition of HCV J4 genotype 1b recombinant His-tagged NS5B truncated at 21 C-terminal expressed in Escherichia coli C41 (DE3) assessed as synthesis of […]; parameters: species or system Hepatitis C virus isolate HC-J4
[2] = system: HEK293; experiment: Cytotoxicity against HEK293 cells at 50 uM after 72 hrs by MTT assay; details: human, hek293, 72 h
[3] = system: Hepatitis C virus; experiment: Antiviral activity against HCV genotype 2a/2a J6/JFH1 model infected in Huh7.5 cells after 72 hrs by luciferase reporter gene assay; format: functional, organism-based, Hepacivirus hominis; details: subtype 2a J6/JFH1, Huh7.5, 72 h
Summary of the method: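 Huh7.5 cells were seeded at 10 000 cells/well and infected 24 h later with J6/JFH1 HCVcc, then incubated overnight at 37°C. Cells were washed and given increasing compound concentrations in medium with 1% DMSO for 72 h at 37°C. After a PBS wash, cells were lysed in Renilla lysis buffer and luciferase activity was read for 10 s.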

[4] = Inhibition of HCV J4 genotype 1b recombinant His-tagged NS5B truncated at 21 C-terminal P495L mutant expressed in Escherichia coli C41 (DE3) assessed as synthesis of […]; parameters: species or system Hepatitis C virus isolate HC-J4
[5] = system: Hepatitis C virus isolate HC-J4; experiment: Inhibition of HCV J4 genotype 1b recombinant His-tagged NS5B truncated at 21 C-terminal H95Q mutant expressed in Escherichia coli C41 (DE3) assessed as synthesis of […]

Compound	IC50 [1] [µM]	EC50 [3] [µM]	Activity [2]	IC50 [4] [µM]	Activity [5]
COc1cc(OC)c2c(c1)O/C(=C\c1cccc(/C=C3\Oc4cc(OC)cc(OC)c4C3=O)c1)C2=O	–	–	Non-toxic	–	–
O=C1/C(=C/c2ccc(OCC(COc3ccc(/C=C4\Oc5cc(O)cc(O)c5C4=O)cc3)C3CCCCC3)cc2)Oc2cc(O)cc(O)c21 (stereo unspecified)	2	42	–	–	–
O=C1/C(=C/c2ccc(/C=C3\Oc4cc(O)cc(O)c4C3=O)cc2)Oc2cc(O)cc(O)c21	1.3	202	Non-toxic	1.5	inactive
O=C1/C(=C/c2ccc(-c3cccc(/C=C4\Oc5cc(O)cc(O)c5C4=O)c3)cc2)Oc2cc(O)cc(O)c21	3.1	–	–	–	–
O=C1/C(=C/c2cccc(/C=C3\Oc4cc(O)cc(O)c4C3=O)c2)Oc2cc(O)cc(O)c21	3.6	–	–	–	–
CC(C)CC(COc1ccc(/C=C2\Oc3ccccc3C2=O)cc1)COc1ccc(/C=C2\Oc3ccccc3C2=O)cc1	–	> 400	–	–	–
O=C1/C(=C/c2ccc(-c3ccccc3/C=C3\Oc4cc(O)cc(O)c4C3=O)cc2)Oc2cc(O)cc(O)c21	6	–	–	–	–

Now from value to compound, other results behind:

IC50 [1] [µM]	EC50 [3] [µM]	Compound	Activity [2]	IC50 [4] [µM]	Activity [5]
1.9	–	O=C1/C(=C/c2ccc(OCC(COc3ccc(/C=C4\Oc5cc(O)cc(O)c5C4=O)cc3)C3CCCC3)cc2)Oc2cc(O)cc(O)c21 (stereo unspecified)	–	–	–
0.6	9.1	COc1c(-c2ccc3cc(NS(C)(=O)=O)ccc3c2)cc(-n2ccc(=O)[nH]c2=O)cc1C(C)(C)C [DASABUVIR]	–	–	–
1.9	76	CC(C)CC(COc1ccc(/C=C2\Oc3cc(O)cc(O)c3C2=O)cc1)COc1ccc(/C=C2\Oc3cc(O)cc(O)c3C2=O)cc1	–	–	–
1.8	90	O=C1/C(=C/c2ccc(OCC(COc3ccc(/C=C4\Oc5cc(O)cc(O)c5C4=O)cc3)CC3CCCCC3)cc2)Oc2cc(O)cc(O)c21 (stereo unspecified)	–	–	–
1.5	214	O=C1/C(=C/c2ccc(OCCCOc3ccc(/C=C4\Oc5cc(O)cc(O)c5C4=O)cc3)cc2)Oc2cc(O)cc(O)c21	–	–	–
